ChEMBL document CHEMBL4138211, “Regio- and stereoselective synthesis of dispirooxindole-pyrrolocarbazole hybrids via 1,3-dipolar cycloaddition reactions: Cytotoxic activity and SAR studies” (Eur J Med Chem, 2018)
Activity calls are given as the source filed them. The calls are words filed in the database; no cut-off is given here.

The molecules below were run on MCF7 (assay: Induction of apoptosis in human MCF7 cells assessed as membrane blebbing after 24 hrs by brightfield inverted light microscopic analysis). Conditions: not given.
Type: functional, cell-based

SMILES | Activity
COc1ccc([C@H]2[C@@H](c3ccccc3)N[C@@]3(C(=O)Nc4ccccc43)[C@]23CCc2c([nH]c4ccc(Cl)cc24)C3=O)cc1 | inactive
COc1ccc([C@H]2[C@@H](c3ccccc3)N[C@@]3(C(=O)Nc4ccccc43)[C@]23CCc2c([nH]c4ccc(C)cc24)C3=O)cc1 | inactive
O=C1Nc2ccccc2[C@]12N[C@H](c1ccccc1)[C@H](c1cccs1)[C@@]21CCc2c([nH]c3ccccc23)C1=O | inactive

What follows are molecules tested on MCF7 (assay: Induction of apoptosis in human MCF7 cells assessed as nuclear fragmentation after 24 hrs by DAPI staining-based fluorescence microscopic analysis). Conditions: not given.
Type: functional, cell-based
Summary of the method: (§1)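 Cells plated on glass coverslips and treated for 24 h, then fixed. Permeabilised with 0.2% Triton X-100 for 10 min at room temperature. DAPI applied for 3 min under a coverslip. Nuclei inspected by fluorescence microscopy for condensed chromatin and fragmentation, against untreated cells.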

SMILES | Activity
COc1ccc([C@H]2[C@@H](c3ccccc3)N[C@@]3(C(=O)Nc4ccccc43)[C@]23CCc2c([nH]c4ccc(Cl)cc24)C3=O)cc1 | Active
COc1ccc([C@H]2[C@@H](c3ccccc3)N[C@@]3(C(=O)Nc4ccccc43)[C@]23CCc2c([nH]c4ccc(C)cc24)C3=O)cc1 | Active
O=C1Nc2ccccc2[C@]12N[C@H](c1ccccc1)[C@H](c1cccs1)[C@@]21CCc2c([nH]c3ccccc23)C1=O | Active

The molecules below were run on MCF7 (assay: Induction of apoptosis in human MCF7 cells assessed as formation of floating cells after 24 hrs by brightfield inverted light microscopic analysis). Conditions: not given.
Type: functional, cell-based

SMILES | Activity
COc1ccc([C@H]2[C@@H](c3ccccc3)N[C@@]3(C(=O)Nc4ccccc43)[C@]23CCc2c([nH]c4ccc(Cl)cc24)C3=O)cc1 | inactive
COc1ccc([C@H]2[C@@H](c3ccccc3)N[C@@]3(C(=O)Nc4ccccc43)[C@]23CCc2c([nH]c4ccc(C)cc24)C3=O)cc1 | inactive
O=C1Nc2ccccc2[C@]12N[C@H](c1ccccc1)[C@H](c1cccs1)[C@@]21CCc2c([nH]c3ccccc23)C1=O | inactive

These molecules were tested on MCF7 (assay: Induction of apoptosis in human MCF7 cells by acridine orange/ethidium bromide staining-based fluorescence microscopic analysis). Conditions: not given.
Type: functional, cell-based
Summary of the method: (§2)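 Treated cells collected and washed in PBS (pH 7.2). Stained with a 1:1 AO/EtBr mixture (each dye […] in water) and held 2 min. Washed twice in PBS and viewed by fluorescence microscopy at 400× with 480 nm excitation. Green intact-membrane cells distinguished from orange/red membrane-damaged cells.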

SMILES | Activity
COc1ccc([C@H]2[C@@H](c3ccccc3)N[C@@]3(C(=O)Nc4ccccc43)[C@]23CCc2c([nH]c4ccc(Cl)cc24)C3=O)cc1 | inactive
COc1ccc([C@H]2[C@@H](c3ccccc3)N[C@@]3(C(=O)Nc4ccccc43)[C@]23CCc2c([nH]c4ccc(C)cc24)C3=O)cc1 | inactive
O=C1Nc2ccccc2[C@]12N[C@H](c1ccccc1)[C@H](c1cccs1)[C@@]21CCc2c([nH]c3ccccc23)C1=O | inactive

These molecules were tested on A549 (assay: Induction of apoptosis in human A549 cells assessed as cell shrinkage after 24 hrs by brightfield inverted light microscopic analysis). Conditions: not given.
Type: functional, cell-based

SMILES | Activity
COc1ccc([C@H]2[C@@H](c3ccccc3)N[C@@]3(C(=O)Nc4ccccc43)[C@]23CCc2c([nH]c4ccc(Cl)cc24)C3=O)cc1 | inactive
COc1ccc([C@H]2[C@@H](c3ccccc3)N[C@@]3(C(=O)Nc4ccccc43)[C@]23CCc2c([nH]c4ccc(C)cc24)C3=O)cc1 | inactive
O=C1Nc2ccccc2[C@]12N[C@H](c1ccccc1)[C@H](c1cccs1)[C@@]21CCc2c([nH]c3ccccc23)C1=O | inactive

The molecules below were run on MCF7 (assay: Induction of apoptosis in human MCF7 cells assessed as damaged cell membranes by acridine orange/ethidium bromide staining-based fluorescence microscopic analysis). Conditions: not given.
Type: functional
Summary of the method: as §2

SMILES | Activity
COc1ccc([C@H]2[C@@H](c3ccccc3)N[C@@]3(C(=O)Nc4ccccc43)[C@]23CCc2c([nH]c4ccc(Cl)cc24)C3=O)cc1 | inactive
COc1ccc([C@H]2[C@@H](c3ccccc3)N[C@@]3(C(=O)Nc4ccccc43)[C@]23CCc2c([nH]c4ccc(C)cc24)C3=O)cc1 | inactive
O=C1Nc2ccccc2[C@]12N[C@H](c1ccccc1)[C@H](c1cccs1)[C@@]21CCc2c([nH]c3ccccc23)C1=O | inactive

These molecules were tested on A549 (assay: Induction of apoptosis in human A549 cells assessed as nuclear fragmentation after 24 hrs by DAPI staining-based fluorescence microscopic analysis). Conditions: not given.
Type: functional, cell-based
Summary of the method: as §1

SMILES | Activity
COc1ccc([C@H]2[C@@H](c3ccccc3)N[C@@]3(C(=O)Nc4ccccc43)[C@]23CCc2c([nH]c4ccc(Cl)cc24)C3=O)cc1 | inactive
COc1ccc([C@H]2[C@@H](c3ccccc3)N[C@@]3(C(=O)Nc4ccccc43)[C@]23CCc2c([nH]c4ccc(C)cc24)C3=O)cc1 | inactive
O=C1Nc2ccccc2[C@]12N[C@H](c1ccccc1)[C@H](c1cccs1)[C@@]21CCc2c([nH]c3ccccc23)C1=O | inactive

These molecules were tested on MCF7 (assay: Induction of apoptosis in human MCF7 cells assessed as chromatin condensation after 24 hrs by DAPI staining-based fluorescence microscopic analysis). Conditions: not given.
Type: functional, cell-based
Summary of the method: as §1

SMILES | Activity
COc1ccc([C@H]2[C@@H](c3ccccc3)N[C@@]3(C(=O)Nc4ccccc43)[C@]23CCc2c([nH]c4ccc(Cl)cc24)C3=O)cc1 | Active
COc1ccc([C@H]2[C@@H](c3ccccc3)N[C@@]3(C(=O)Nc4ccccc43)[C@]23CCc2c([nH]c4ccc(C)cc24)C3=O)cc1 | Active

Each molecule was assayed on MCF7 (assay: Induction of apoptosis in human MCF7 cells assessed as nuclear condensation by acridine orange/ethidium bromide staining-based fluorescence microscopic analysis). Conditions: not given.
Type: functional, cell-based
Summary of the method: as §2

SMILES | Activity
COc1ccc([C@H]2[C@@H](c3ccccc3)N[C@@]3(C(=O)Nc4ccccc43)[C@]23CCc2c([nH]c4ccc(Cl)cc24)C3=O)cc1 | inactive
COc1ccc([C@H]2[C@@H](c3ccccc3)N[C@@]3(C(=O)Nc4ccccc43)[C@]23CCc2c([nH]c4ccc(C)cc24)C3=O)cc1 | inactive
O=C1Nc2ccccc2[C@]12N[C@H](c1ccccc1)[C@H](c1cccs1)[C@@]21CCc2c([nH]c3ccccc23)C1=O | inactive

Each molecule was assayed on MCF7 (assay: Induction of apoptosis in human MCF7 cells assessed as cell shrinkage after 24 hrs by brightfield inverted light microscopic analysis). Conditions: not given.
Type: functional, cell-based

SMILES | Activity
COc1ccc([C@H]2[C@@H](c3ccccc3)N[C@@]3(C(=O)Nc4ccccc43)[C@]23CCc2c([nH]c4ccc(Cl)cc24)C3=O)cc1 | inactive
COc1ccc([C@H]2[C@@H](c3ccccc3)N[C@@]3(C(=O)Nc4ccccc43)[C@]23CCc2c([nH]c4ccc(C)cc24)C3=O)cc1 | inactive
O=C1Nc2ccccc2[C@]12N[C@H](c1ccccc1)[C@H](c1cccs1)[C@@]21CCc2c([nH]c3ccccc23)C1=O | inactive

What follows are molecules tested on A549 (assay: Induction of apoptosis in human A549 cells assessed as formation of floating cells after 24 hrs by brightfield inverted light microscopic analysis). Conditions: not given.
Type: functional, cell-based

SMILES | Activity
COc1ccc([C@H]2[C@@H](c3ccccc3)N[C@@]3(C(=O)Nc4ccccc43)[C@]23CCc2c([nH]c4ccc(Cl)cc24)C3=O)cc1 | inactive
COc1ccc([C@H]2[C@@H](c3ccccc3)N[C@@]3(C(=O)Nc4ccccc43)[C@]23CCc2c([nH]c4ccc(C)cc24)C3=O)cc1 | inactive
O=C1Nc2ccccc2[C@]12N[C@H](c1ccccc1)[C@H](c1cccs1)[C@@]21CCc2c([nH]c3ccccc23)C1=O | inactive

Each molecule was assayed on MCF7 (assay: Antiproliferative activity against human MCF7 cells after 48 hrs by MTT assay). Conditions: not given.
Type: functional, cell-based
Summary of the method: (§3)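 Cells grown 1×10⁴/well for 48 h to about 75% confluence. Medium then replaced with fresh medium containing serially diluted compounds, followed by a further 48 h. MTT added for 4 h at 37 °C and formazan dissolved in DMSO for 10 min. OD read at 620 nm. IC50 taken from the viability–concentration survival curve. Three independent experiments, each in triplicate.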

SMILES | Activity
COc1ccc([C@H]2[C@@H](c3ccccc3)N[C@@]3(C(=O)Nc4ccccc43)[C@]23CCc2c([nH]c4ccccc24)C3=O)cc1 | Dose-dependent effect
COc1ccc([C@H]2[C@@H](c3ccccc3)N[C@@]3(C(=O)Nc4ccccc43)[C@]23CCc2c([nH]c4ccc(Cl)cc24)C3=O)cc1 | Dose-dependent effect
COc1ccc([C@H]2[C@@H](c3ccccc3)N[C@@]3(C(=O)Nc4ccccc43)[C@]23CCc2c([nH]c4ccc(C)cc24)C3=O)cc1 | Dose-dependent effect
O=C1Nc2ccccc2[C@]12N[C@H](c1ccccc1)[C@H](c1cccs1)[C@@]21CCc2c([nH]c3ccccc23)C1=O | Dose-dependent effect

Same assay, conditions: MCF7, 48 h

IC50 [µM] | SMILES
17 | COc1ccc([C@H]2[C@@H](c3ccccc3)N[C@@]3(C(=O)Nc4ccccc43)[C@]23CCc2c([nH]c4ccccc24)C3=O)cc1
19 | COc1ccc([C@H]2[C@@H](c3ccccc3)N[C@@]3(C(=O)Nc4ccccc43)[C@]23CCc2c([nH]c4ccc(Cl)cc24)C3=O)cc1
18 | COc1ccc([C@H]2[C@@H](c3ccccc3)N[C@@]3(C(=O)Nc4ccccc43)[C@]23CCc2c([nH]c4ccc(C)cc24)C3=O)cc1
15 | O=C1Nc2ccccc2[C@]12N[C@H](c1ccccc1)[C@H](c1cccs1)[C@@]21CCc2c([nH]c3ccccc23)C1=O

The molecules below were run on A549 (assay: Induction of apoptosis in human A549 cells assessed as membrane blebbing after 24 hrs by brightfield inverted light microscopic analysis). Conditions: not given.
Type: functional, cell-based

SMILES | Activity
COc1ccc([C@H]2[C@@H](c3ccccc3)N[C@@]3(C(=O)Nc4ccccc43)[C@]23CCc2c([nH]c4ccc(Cl)cc24)C3=O)cc1 | inactive
COc1ccc([C@H]2[C@@H](c3ccccc3)N[C@@]3(C(=O)Nc4ccccc43)[C@]23CCc2c([nH]c4ccc(C)cc24)C3=O)cc1 | inactive
O=C1Nc2ccccc2[C@]12N[C@H](c1ccccc1)[C@H](c1cccs1)[C@@]21CCc2c([nH]c3ccccc23)C1=O | inactive

What follows are molecules tested on A549 (assay: Induction of apoptosis in human A549 cells by acridine orange/ethidium bromide staining-based fluorescence microscopic analysis). Conditions: not given.
Type: functional, cell-based
Summary of the method: as §2

SMILES | Activity
COc1ccc([C@H]2[C@@H](c3ccccc3)N[C@@]3(C(=O)Nc4ccccc43)[C@]23CCc2c([nH]c4ccc(Cl)cc24)C3=O)cc1 | inactive
COc1ccc([C@H]2[C@@H](c3ccccc3)N[C@@]3(C(=O)Nc4ccccc43)[C@]23CCc2c([nH]c4ccc(C)cc24)C3=O)cc1 | inactive
O=C1Nc2ccccc2[C@]12N[C@H](c1ccccc1)[C@H](c1cccs1)[C@@]21CCc2c([nH]c3ccccc23)C1=O | Active

What follows are molecules tested on A549 (assay: Antiproliferative activity against human A549 cells after 48 hrs by MTT assay). Conditions: not given.
Type: functional, cell-based
Summary of the method: as §3

SMILES | Activity
COc1ccc([C@H]2[C@@H](c3ccccc3)N[C@@]3(C(=O)Nc4ccccc43)[C@]23CCc2c([nH]c4ccccc24)C3=O)cc1 | Dose-dependent effect
COc1ccc([C@H]2[C@@H](c3ccccc3)N[C@@]3(C(=O)Nc4ccccc43)[C@]23CCc2c([nH]c4ccc(Cl)cc24)C3=O)cc1 | Dose-dependent effect
COc1ccc([C@H]2[C@@H](c3ccccc3)N[C@@]3(C(=O)Nc4ccccc43)[C@]23CCc2c([nH]c4ccc(C)cc24)C3=O)cc1 | Dose-dependent effect
O=C1Nc2ccccc2[C@]12N[C@H](c1ccccc1)[C@H](c1cccs1)[C@@]21CCc2c([nH]c3ccccc23)C1=O | Dose-dependent effect

Same assay, conditions: A549, 48 h

IC50 [µM] | SMILES
21 | COc1ccc([C@H]2[C@@H](c3ccccc3)N[C@@]3(C(=O)Nc4ccccc43)[C@]23CCc2c([nH]c4ccccc24)C3=O)cc1
18 | COc1ccc([C@H]2[C@@H](c3ccccc3)N[C@@]3(C(=O)Nc4ccccc43)[C@]23CCc2c([nH]c4ccc(Cl)cc24)C3=O)cc1
20 | COc1ccc([C@H]2[C@@H](c3ccccc3)N[C@@]3(C(=O)Nc4ccccc43)[C@]23CCc2c([nH]c4ccc(C)cc24)C3=O)cc1
16 | O=C1Nc2ccccc2[C@]12N[C@H](c1ccccc1)[C@H](c1cccs1)[C@@]21CCc2c([nH]c3ccccc23)C1=O
